Here are results for two compounds from ChEMBL document CHEMBL1155156, “In vitro interactions between apricitabine and other deoxycytidine analogues” (Antimicrob Agents Chemother, 2007).

Data set [1] has as its system PBMC. In words: Drug level in human resting PBMC assessed as apricitabine triphosphate level at 2.6 uM after 24 hrs. Format: ADME, cell-based. A digest of the protocol: (§1)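 Unstimulated PBMC from a single healthy donor, cultured in RPMI 1640 + 10% heat-inactivated FBS, seeded at 1.0 × 10⁶ cells/ml and incubated 24 h with 2.6 μM ³H-labelled nucleoside alone. Cold PBS washes, 60% methanol extraction at −20°C overnight, C18 reverse-phase HPLC (7.5 mM sodium dihydrogen phosphate, pH 6.8) with online radiodetection. Intracellular parent, MP, DP, TP reported as μM (1 pmol/10⁶ cells ≈ 1 μM).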

Data set [2] has as its system PBMC. In words: Drug level in human phytohemagglutininin-activated PBMC assessed as apricitabine triphosphate level at 2.6 uM after 24 hrs. The class given is ADME, cell-based. A digest of the protocol:
(§2)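 Single healthy donor PBMC from Ficoll-type separation with hypotonic erythrocyte lysis, cultured in RPMI 1640 + 10% heat-inactivated FBS and stimulated 72 h with PHA-M 5 μg/ml plus IL-2 10 U/ml. Seeded at 0.75 × 10⁶ cells/ml and exposed 24 h to 2.6 μM ³H-labelled nucleoside alone. Cells washed cold, extracted in 60% methanol, analysed by C18 reverse-phase HPLC (7.5 mM NaH2PO4, pH 6.8) with online radioactivity detection. Parent and MP/DP/TP expressed as μM (1 pmol/10⁶ cells ≈ 1 μM).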

Data set [3] has as its system Human immunodeficiency virus 1. In words: Antiviral activity against HIV1 with reverse transcriptase M184V mutation in human phytohemagglutininin-activated PBMC assessed as inhibition of viral replication. The class given is functional, organism-based. A digest of the protocol: (§3)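 PBMC from one healthy donor, stimulated 3 days with PHA (5 μg/ml) plus IL-2 (10 U/ml), infected with HIV-1 M184V at MOI 0.02 for 3 h at 37°C, washed, 2 × 10⁵ cells/well into drug-containing medium. Half the medium renewed with drug at day 4. Day 7 supernatant RT activity measured on poly(rA)(dT) with [³H]dTTP. Triplicates.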

Data set [4] deals with PBMC. In words: Drug level in human phytohemagglutininin-activated PBMC assessed as apricitabine monophosphate level at 2.6 uM after 24 hrs. Format: ADME, cell-based. A digest of the protocol: as §2
Data set [5] relates to PBMC. In words: Drug level in human phytohemagglutininin-activated PBMC assessed as apricitabine diphosphate level at 2.6 uM after 24 hrs. Format: ADME, cell-based. A digest of the protocol:
as §2

In data set [6] the test system is PBMC. In words: Drug level in human phytohemagglutininin-activated PBMC at 2.6 uM after 24 hrs. Format: ADME, cell-based. A digest of the protocol: as §2
In data set [7] the test system is PBMC. In words: Drug level in human resting PBMC assessed as apricitabine diphosphate level at 2.6 uM after 24 hrs. The class given is ADME, cell-based. In a few lines: as §1
The subject of data set [8] is Human immunodeficiency virus. In words: Antiviral activity against HIV in T cells assessed as inhibition of viral replication. The conditions noted are these: Human immunodeficiency virus 1, T-cell. The class given is functional, organism-based.
Data set [9] concerns Human immunodeficiency virus. In words: Antiviral activity against HIV in PBMCs assessed as inhibition of viral replication. Format: functional, organism-based. The conditions noted are these: Human immunodeficiency virus 1.
The test system of data set [10] is PBMC. In words: Drug level in human resting PBMC assessed as apricitabine monophosphate level at 2.6 uM after 24 hrs. Format: ADME, cell-based. A digest of the protocol: as §1
Data set [11] deals with PBMC. In words: Drug level in human resting PBMC at 2.6 uM after 24 hrs. Format: ADME, cell-based. In a few lines: as §1
Data set [12] concerns PBMC. In words: Drug level in human resting PBMC assessed as Lamivudine diphosphate level at 2.6 uM after 24 hrs. The class given is ADME, cell-based. In a few lines: as §1
In data set [13] the test system is PBMC. In words: Drug level in human resting PBMC assessed as Lamivudine triphosphate level at 2.6 uM after 24 hrs. Format: ADME, cell-based. A digest of the protocol: as §1
Data set [14] deals with Human immunodeficiency virus 1. In words: Antiviral activity against HIV1 with reverse transcriptase M184V mutation in human phytohemagglutininin-activated PBMC assessed as inhibition of viral replication at 200 uM. Format: functional. In a few lines: as §3
Data set [15] has as its system PBMC. In words: Drug level in human phytohemagglutininin-activated PBMC assessed as Lamivudine monophosphate level at 2.6 uM after 24 hrs. The class given is ADME, cell-based. In a few lines:
as §2

The subject of data set [16] is PBMC. In words: Drug level in human phytohemagglutininin-activated PBMC assessed as Lamivudine triphosphate level at 2.6 uM after 24 hrs. Format: ADME, cell-based. In a few lines: as §2
For data set [17], the system named is Human immunodeficiency virus 1. In words: Antiviral activity against HIV1 with reverse transcriptase M184V mutation in human phytohemagglutininin-activated PBMC assessed as inhibition of viral replication at 60 uM. The class given is functional. A digest of the protocol: as §3
Data set [18] deals with PBMC. In words: Drug level in human resting PBMC assessed as Lamivudine monophosphate level at 2.6 uM after 24 hrs. The class given is ADME, cell-based. A digest of the protocol: as §1
Data set [19] relates to PBMC. In words: Drug level in human phytohemagglutininin-activated PBMC assessed as Lamivudine diphosphate level at 2.6 uM after 24 hrs. The class given is ADME, cell-based. A digest of the protocol: as §2

For orientation: EC50 means the concentration that produces a half-maximal response. As a reminder, the EC90 is the concentration needed for an effect of 90%. For `Nc1ccn([C@H]2CO[C@@H](CO)S2)c(=O)n1` [APRICITABINE], the Drug uptake with PBMC [1] was 0.33 µM; in the data set on PBMC [2], 0.54 µM; with PBMC [4] it was 0.23 µM; in the data set with PBMC [5] it was 0.69 µM; in the data set on PBMC [6], 1.19 µM; with PBMC [7] it was 0.58 µM. Further, the values for the Drug uptake in the data set with PBMC [10] and in the data set with PBMC [11] were 0.11 µM and 0.39 µM, respectively. For the same compound, the EC50 in data set [3] is 1900 nM; in data set [8] it was 1000 nM; in [9], 100 nM. Also, the EC90 in [3] amounted to 11900 nM.

Usually inhibition stands for the drop in the measured response relative to a control, in per cent. In the case of `Nc1ccn([C@@H]2CS[C@H](CO)O2)c(=O)n1` [LAMIVUDINE], the Drug uptake in the data set with PBMC [12] is 1.01 µM; with PBMC [13] it was 0.73 µM; in the data set with PBMC [6], 0.18 µM; with PBMC [15] it was 0.52 µM; in the data set with PBMC [16], 0.66 µM; with PBMC [18], 0.12 µM. Further, the Drug uptake in the data set with PBMC [19] was 1.66 µM; in the data set with PBMC [11] it was 0.1 µM. Also, the EC50 in data set [3] was found to be 68000 nM. Further, the inhibition at 200 µM in data set [14] came to 45%. Moreover, the inhibition at 60 µM in data set [17] is 45%.
